Source: ChEMBL document CHEMBL1128579, “The role of charge in polyamine analogue recognition” (J Med Chem, 1995)

Assays:
L1210 [1] = experiment: Level (100 uM) in L1210 cells.; format: functional, Mus musculus
Procedure, shortened: (§1)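 Logarithmic-phase murine L1210 cells grown 48 h with analogue at the stated concentration. Cells washed twice in cold RPMI-1640 and extracted with 0.6 N perchloric acid; supernatants held at -20 °C, then analysed by HPLC. Put, Spd and Spm given relative to untreated controls (100%); intracellular analogue given as pmol/10^6 cells.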

L1210 [2] = experiment: Concentration inhibiting radiolabeled spermidine transport in L1210 cells.; format: functional, cell-based, Mus musculus
Procedure, shortened: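 Competition with [3H]- or [14C]spermidine uptake into L1210 leukemia cells. Cells incubated 20 min at 37 °C in RPMI-1640 with 1, 2, 4, 6, 8 and 10 μM radiolabeled SPD, alone or plus 10, 25 or 50 μM analogue. Cells pelleted at 0–4 °C, washed with cold medium containing 1 μM SPD, NaOH-dissolved, then scintillation counted. Ki taken from Lineweaver–Burk plots as simple competitive inhibition.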

L1210 [3] = experiment: Impact on polyamine biosynthetic enzyme, S-adenosyl-L-methionine decarboxylase in L1210 cells treated with the compound for 6 hr.; format: cell-based; parameters: concentration or dose not given beside the values
Procedure, shortened: (§2)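 L1210 cells treated with analogue: 4 h for ODC, 6 h for AdoMetDC, 48 h for SSAT. ODC and AdoMetDC measured as 14CO2 released from [14C]carboxyl-labeled L-ornithine or S-adenosyl-L-methionine. SSAT measured as [14C]acetylspermidine formed from SPD and [14C]acetyl-CoA. Triplicate runs, each with untreated and positive controls (10 μM DENSPM for ODC and AdoMetDC). Activity given as % of untreated control.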

[4] = target: Spermidine/spermine N(1)-acetyltransferase (SAT) (Mus musculus) (UniProt Q6P8J2+P48026); experiment: Impact on polyamine biosynthetic enzyme Spermidine N-acetyl-transferase in L1210 cells treated with the compound for 48 hr.; format: cell-based; parameters: concentration or dose not given beside the values; procedure, shortened: as §2
[5] = Titrimetrically measured pKa3 value of the compound; format: physicochemical; details: read-out: pKa3
Procedure, shortened: (§3)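 pKa values determined by titration; relative abundance of each ionic species then calculated for pH 7.4.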

L1210 [6] = experiment: Inhibitory concentration against L1210 cells on 96h incubation.; format: functional, cell-based; details: Mus musculus, L1210, 96 h
Procedure, shortened: (§4)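 Murine L1210 leukemia cells in suspension in RPMI-1640 with 10% NuSerum, HEPES-MOPS and 1 mM aminoguanidine, 37 °C, 5% CO2. Log-phase cultures at (0.5-1.0) × 10^5 cells/mL treated with filtered aqueous analogue for 48 h, then reseeded and grown a further 48 h. Cells counted by Coulter counter. IC50 is the concentration giving 50% of control growth, corrected for initial inoculum.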

[7] = target: T1, Ornithine decarboxylase (Mus musculus) (UniProt P00860); experiment: Impact on polyamine biosynthetic enzyme, Ornithine decarboxylase in L1210 cells treated with the compound for 4 hr.; format: cell-based; parameters: concentration or dose not given beside the values; procedure, shortened: as §2
T1 sequence (whole entry): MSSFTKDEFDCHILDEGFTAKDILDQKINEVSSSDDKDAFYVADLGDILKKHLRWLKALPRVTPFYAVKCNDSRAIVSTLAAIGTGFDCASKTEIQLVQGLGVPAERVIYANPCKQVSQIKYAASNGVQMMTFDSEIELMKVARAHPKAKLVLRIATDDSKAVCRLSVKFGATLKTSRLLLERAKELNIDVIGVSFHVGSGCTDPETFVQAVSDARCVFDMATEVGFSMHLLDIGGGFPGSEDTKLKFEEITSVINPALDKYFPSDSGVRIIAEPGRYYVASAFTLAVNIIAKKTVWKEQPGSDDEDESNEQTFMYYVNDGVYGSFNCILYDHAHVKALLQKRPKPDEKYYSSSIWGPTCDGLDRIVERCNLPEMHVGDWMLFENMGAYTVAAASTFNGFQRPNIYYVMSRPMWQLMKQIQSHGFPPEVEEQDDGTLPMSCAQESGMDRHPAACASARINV

[8] = Titrimetrically measured pKa1 value of the compound; format: physicochemical; details: read-out: pKa1; procedure, shortened: as §3
L1210 [9] = experiment: Impact (100 uM) on polyamine(Put) pools in L1210 cells, expressed relative to untreated controls (control = 100%).; format: functional, Mus musculus; procedure, shortened: as §1
[10] = Titrimetrically measured pKa4 value of the compound; format: physicochemical; details: read-out: pKa4; procedure, shortened: as §3
L1210 [11] = experiment: Impact (100 uM) on polyamine(Spm) pools in L1210 cells, expressed relative to untreated controls (control = 100%).; format: functional, Mus musculus; procedure, shortened: as §1
L1210 [12] = experiment: Impact (100 uM) on polyamine(Spd) pools in L1210 cells, expressed relative to untreated controls (control = 100%).; format: functional, Mus musculus; procedure, shortened: as §1
[13] = Titrimetrically measured pKa2 value of the compound; format: physicochemical; details: read-out: pKa2; procedure, shortened: as §3
L1210 [14] = experiment: Inhibitory concentration against L1210 cells on 96 hr incubation.; format: functional, cell-based; details: Mus musculus, L1210, 96 h; procedure, shortened: as §4
L1210 [15] = experiment: Level (30 uM) in L1210 cells.; format: functional, Mus musculus; procedure, shortened: as §1
L1210 [16] = experiment: Impact (30 uM) on polyamine(Spd) pools in L1210 cells, expressed relative to untreated controls (control = 100%).; format: functional, Mus musculus; procedure, shortened: as §1
L1210 [17] = experiment: Impact (30 uM) on polyamine(Put) pools in L1210 cells, expressed relative to untreated controls (control = 100%).; format: functional, Mus musculus; procedure, shortened: as §1
L1210 [18] = experiment: Impact (30 uM) on polyamine(Spm) pools in L1210 cells, expressed relative to untreated controls (control = 100%).; format: functional, Mus musculus; procedure, shortened: as §1
L1210 [19] = experiment: Level (2 uM) in L1210 cells.; format: functional, Mus musculus; procedure, shortened: as §1
L1210 [20] = experiment: Impact (2 uM) on polyamine(Put) pools in L1210 cells, expressed relative to untreated controls (control = 100%).; format: functional, Mus musculus; procedure, shortened: as §1
L1210 [21] = experiment: Impact (2 uM) on polyamine(Spm) pools in L1210 cells, expressed relative to untreated controls (control = 100%).; format: functional, Mus musculus; procedure, shortened: as §1
L1210 [22] = experiment: Impact (2 uM) on polyamine(Spd) pools in L1210 cells, expressed relative to untreated controls (control = 100%).; format: functional, Mus musculus; procedure, shortened: as §1

Chain of Spermidine/spermine N(1)-acetyltransferase (SAT) (Mus musculus) (P48026 whole entry, looked up): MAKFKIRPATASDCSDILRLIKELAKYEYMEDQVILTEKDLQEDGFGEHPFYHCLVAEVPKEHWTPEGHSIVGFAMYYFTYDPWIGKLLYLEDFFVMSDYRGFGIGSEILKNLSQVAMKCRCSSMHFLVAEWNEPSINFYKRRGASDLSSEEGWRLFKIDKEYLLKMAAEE
Chain of Spermidine/spermine N(1)-acetyltransferase (SAT) (Mus musculus) (Q6P8J2 whole entry, looked up): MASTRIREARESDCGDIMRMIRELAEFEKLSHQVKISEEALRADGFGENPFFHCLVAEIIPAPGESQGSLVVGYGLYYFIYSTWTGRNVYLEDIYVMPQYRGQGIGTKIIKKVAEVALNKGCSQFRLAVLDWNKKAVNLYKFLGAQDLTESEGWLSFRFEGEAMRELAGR

| Control [4] [%] | pKa [5] | IC50 (L1210 [6]) [µM] | Control [7] [%] | pKa [8] | pKa [10] | pKa [13] | IC50 (L1210 [14]) [µM] | SMILES | Ki (L1210 [2]) [µM] | Control (L1210 [3]) [%] | Polyamine pools (L1210 [9]) [%] | Polyamine pools (L1210 [11]) [%] | Polyamine pools (L1210 [12]) [%] | also measured |
| --- | --- | --- | --- | --- | --- | --- | --- | --- | --- | --- | --- | --- | --- | --- |
| 97 | 4.81 | > 100 | 100 | 10.5 | 4.09 | 9.41 |  | FC(F)(F)CNCCCNCCCCNCCCNCC(F)(F)F | 285 | 100 | 103 | 108 | 103 | Analogue level (L1210 [1]): <20 pM (10e6*cells)-1 |
|  | 8.82 |  |  | 10.9 | 7.95 | 10.1 |  | NCCCNCCCCNCCCN [SPERMINE] |  |  |  |  |  |  |
| 140 | 5.69 |  | 100 | 9.81 | 4.93 | 8.85 | > 100 | c1cc(CCNCCCCNCCc2ccncc2)ccn1 | > 500 | 100 | 124 | 96 | 85 |  |
| 460 |  | 0.2 | 3 |  |  |  |  | CCNCCCNCCCCNCCCNCC [BIS(ETHYL)SPERMINE] |  | 28 |  |  |  | Analogue level (L1210 [15]): 1780 pM (10e6*cells)-1; Polyamine pools (L1210 [16]): 0%; Polyamine pools (L1210 [17]): 0%; Polyamine pools (L1210 [18]): 22% |
| 325 | 9.43 |  | 6 | 10.9 | 8.45 | 10.7 | 0.1 | C(CCNCC1CCNCC1)CNCC1CCNCC1 | 4.9 | 39 |  |  |  | Analogue level (L1210 [19]): 2518 pM (10e6*cells)-1; Polyamine pools (L1210 [20]): 0%; Polyamine pools (L1210 [21]): 50%; Polyamine pools (L1210 [22]): 5% |
| 87 | 4.43 |  | 90 | 9.23 | 3.77 | 7.64 | 80 | c1cc(CNCCCCNCc2ccncc2)ccn1 | > 500 | 100 | 87 | 99 | 95 |  |
